In one data set the test system is Mus musculus. Put plainly: Anticonvulsant activity in ip dosed albino Carworth Farms No. 1 mouse measured at 0.25 hrs by 6Hz (32 mA) psychomotor seizure test. It counts as functional. The note with it: Carworth Farms No. 1, ip. An outline of the steps:
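Screened under the NIH anticonvulsant program in male albino Carworth Farms No. 1 mice (ip) and male albino Sprague-Dawley rats (ip or oral). Protection tested by maximal electroshock or 6 Hz (32 mA) psychomotor stimulation.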

The nature of data set [1]: Protective index, ratio of TD50 for behavioural toxicity in po dosed albino Sprague-Dawley rat to ED50 for anticonvulsant activity in po dosed MES albino Sprague-Dawley rat model. It counts as organism-based. The conditions noted are these: in vivo, read-out: Ratio TD50/ED50. An outline of the steps: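 Male albino Sprague-Dawley rats were dosed ip or orally. Protective index = TD50/ED50, the ED50 taken from maximal electroshock by the same route.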

A short description of data set [2]: Behavioural toxicity in ip dosed albino Sprague-Dawley rat measured at 2 hrs. It counts as organism-based. The note with it: in vivo.
Data set [3] is described as follows: Protective index, ratio of TD50 for behavioural toxicity in ip dosed albino Sprague-Dawley rat to ED50 for anticonvulsant activity in ip dosed MES albino Sprague-Dawley rat model. In kind it is organism-based. The conditions noted are these: in vivo, read-out: Ratio TD50/ED50. In short, it runs like this:
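Male albino Sprague-Dawley rats were dosed ip or orally. […] Protective index = TD50/ED50, the ED50 taken from maximal electroshock by the same route.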

Data set [4] is filed under the species Rattus norvegicus. Put plainly: Effect on steady state fast-inactivation of voltage-gated sodium channel in rat embryonic cortical neurons at 10 uM by whole cell patch-clamp electrophysiology. An outline of the steps: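 Rat embryonic day 19 cortical neurons, cultured 7–10 days, were whole-cell voltage-clamped at room temperature with 1–2 MΩ electrodes, with compound at 10 μM and 0.1% DMSO as control. Fast inactivation: 500 ms prepulses, then a test pulse. Activation: conductance G = I/(Vm − Vrev). V1/2 and k came from Boltzmann fits to individual cells, averaged (mean ± SEM), 5–7 cells per condition.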

For data set [5], the system named is CAD. Put plainly: Inhibition of voltage-gated sodium channel in mouse CAD cells assessed as transition of channels to slow-inactivated state by whole cell patch-clamp electrophysiology. It counts as cell-based. In short, it runs like this:
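CAD cells were grown in Ham's F12/DMEM with 10% FBS at 37 °C and 5% CO2, then recorded by whole-cell voltage clamp at room temperature. A concentration range of compound was tested versus 0.1% DMSO. Slow inactivation was measured at −50 and +20 mV, and IC50 was derived from concentration-response curves.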
(In patch-clamp work, channel activity is measured electrically.)

Data set [6] is described as follows: Inhibition of voltage-gated sodium channel in mouse CAD cells assessed as transition of channels to slow-inactivated state measured at -50 mV by whole cell patch-clamp electrophysiology. In kind it is cell-based. An outline of the steps: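 CAD cells were grown in Ham's F12/DMEM with 10% FBS at 37 °C and 5% CO2, with native Na+ currents mostly from Nav1.7. Whole-cell voltage clamp at room temperature across a range of concentrations against 0.1% DMSO. IC50 for induction of slow inactivation was taken from concentration-response curves at −50 mV (also at +20 mV).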

Data set [7] has as its system CAD. Put plainly: Frequency-dependent inhibition of voltage-gated sodium channel in mouse CAD cells assessed as decrease in current amplitude at 10 uM by whole cell patch-clamp electrophysiology. It counts as cell-based. An outline of the steps: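 CAD cells, whole-cell voltage clamp at room temperature, with compound at 1, 10 or 30 μM against 0.1% DMSO. Thirty identical test pulses were given at 10 Hz. Current was normalized as peak at pulse N over pulse 1, and the maximal decrement was read at the end of the train. One-way ANOVA with Dunnett's test; 4–10 cells per condition.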

Data set [8] concerns the target Sodium channel protein type 3 subunit alpha (Rattus norvegicus) (UniProt P08104). In words: Inhibition of rat Nav1.3 expressed in HEK293 cells assessed as transition of channels to slow-inactivated state at 10 uM measured at -50 mV by whole cell patch-clamp electrophysiology. It counts as cell-based. In short, it runs like this:
(§1)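 HEK293 cells stably expressing hNav1.1, rNav1.3, hNav1.7 or hNav1.5 were grown in DMEM with 10% FBS. Recordings were whole-cell voltage clamp at room temperature, with 10 μM compound versus 0.1% DMSO. Slow inactivation at −50 mV was calculated as 1 minus normalized peak INa. Nav1.5 used hyperpolarized protocols. Data are from 5–6 cells.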

For data set [9], the target named is Sodium channel protein type 9 subunit alpha (Homo sapiens) (UniProt Q15858). Put plainly: Inhibition of human Nav1.7 expressed in HEK293 cells assessed as transition of channels to slow-inactivated state at 10 uM measured at -50 mV by whole cell patch-clamp electrophysiology. It counts as cell-based. In short, it runs like this:
as §1

Data set [10] has as its target Sodium channel protein type 3 subunit alpha (Rattus norvegicus) (UniProt P08104). In words: Inhibition of rat Nav1.3 expressed in HEK293 cells assessed as half-maximal voltage for steady state activation at 10 uM by whole cell patch-clamp electrophysiology (reference value: -29.62 +/-3.59 mV). It counts as cell-based.
In data set [11] the target is Sodium channel protein type 5 subunit alpha (Homo sapiens, UniProt Q14524). In words: Inhibition of human Nav1.5 expressed in HEK293 cells assessed as half-maximal voltage for steady state fast-inactivation at 10 uM by whole cell patch-clamp electrophysiology (reference value: -96.54 +/-1.64 mV). In kind it is cell-based. The conditions noted are these: hek293, 10 µM.

A further data set deals with T1, Cytochrome P450 2B6 (Homo sapiens, UniProt P20813).
T1 sequence (P20813 whole entry): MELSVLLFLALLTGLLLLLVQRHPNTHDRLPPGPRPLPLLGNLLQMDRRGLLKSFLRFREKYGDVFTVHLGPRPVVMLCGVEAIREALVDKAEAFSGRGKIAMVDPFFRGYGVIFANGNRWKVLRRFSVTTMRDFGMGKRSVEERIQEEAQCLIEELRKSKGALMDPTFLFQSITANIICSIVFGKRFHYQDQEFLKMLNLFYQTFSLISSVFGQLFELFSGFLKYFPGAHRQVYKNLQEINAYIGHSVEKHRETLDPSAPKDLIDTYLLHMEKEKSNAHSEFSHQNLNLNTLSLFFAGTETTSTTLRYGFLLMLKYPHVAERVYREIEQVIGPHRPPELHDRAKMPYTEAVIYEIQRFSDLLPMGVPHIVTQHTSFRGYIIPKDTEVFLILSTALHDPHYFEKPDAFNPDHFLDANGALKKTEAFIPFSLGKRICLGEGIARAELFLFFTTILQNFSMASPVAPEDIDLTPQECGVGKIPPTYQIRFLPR
Put plainly: Inhibition of human CYP2B6 at 10 uM. It counts as ADME. An outline of the steps:
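Test compound at 10 μM against a human CYP450 panel (CYP1A2, 2B6, 2C8, 2C9, 2C19, 2D6, 3A4/5). Direct inhibition was measured, and time-dependent inhibition was measured after a 30-min preincubation.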

Data set [12] in a line: Half life in Sprague-Dawley rat at 20 mg/kg, po. The note with it: in vivo. It counts as ADME, organism-based. An outline of the steps: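 Pharmacokinetics in Sprague-Dawley rats given a single iv dose of 5 mg/kg or an oral dose of 20 mg/kg.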
Data set [13] deals with Rattus norvegicus. Put plainly: Toxicity in po dosed Sprague-Dawley rat assessed as changes in body weight administered via gavage. It counts as organism-based. The conditions noted are these: in vivo.
Data set [14] relates to Rattus norvegicus. In words: Toxicity in po dosed Sprague-Dawley rat assessed as increase in liver weight administered via gavage. In kind it is organism-based. The conditions noted are these: in vivo. In short, it runs like this:
(§2)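 Non-GLP repeated-dose study: female Sprague-Dawley rats given compound by oral gavage once daily for 7 days at 20, 60 and 180 mg/kg/day. Endpoints included weight bearing, gait coordination, respiratory rate, relative organ weights (liver, spleen, thymus), clinical chemistry and gross pathology; NOAEL derived.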

In data set [15] the test system is Rattus norvegicus. Put plainly: Toxicity in po dosed Sprague-Dawley rat assessed as decrease in thymus weight administered via gavage. It counts as organism-based. The note with it: in vivo. In short, it runs like this: as §2

We go through 1 molecule from ChEMBL document CHEMBL3588826, “Chimeric derivatives of functionalized amino acids and α-aminoamides: compounds with anticonvulsant activity in seizure models and inhibitory actions on central, peripheral, and cardiac isoforms of voltage-gated sodium channels” (Bioorg Med Chem, 2015).

Active and inactive are the calls of the source.

Sequence of Sodium channel protein type 3 subunit alpha (Rattus norvegicus) (P08104 whole entry): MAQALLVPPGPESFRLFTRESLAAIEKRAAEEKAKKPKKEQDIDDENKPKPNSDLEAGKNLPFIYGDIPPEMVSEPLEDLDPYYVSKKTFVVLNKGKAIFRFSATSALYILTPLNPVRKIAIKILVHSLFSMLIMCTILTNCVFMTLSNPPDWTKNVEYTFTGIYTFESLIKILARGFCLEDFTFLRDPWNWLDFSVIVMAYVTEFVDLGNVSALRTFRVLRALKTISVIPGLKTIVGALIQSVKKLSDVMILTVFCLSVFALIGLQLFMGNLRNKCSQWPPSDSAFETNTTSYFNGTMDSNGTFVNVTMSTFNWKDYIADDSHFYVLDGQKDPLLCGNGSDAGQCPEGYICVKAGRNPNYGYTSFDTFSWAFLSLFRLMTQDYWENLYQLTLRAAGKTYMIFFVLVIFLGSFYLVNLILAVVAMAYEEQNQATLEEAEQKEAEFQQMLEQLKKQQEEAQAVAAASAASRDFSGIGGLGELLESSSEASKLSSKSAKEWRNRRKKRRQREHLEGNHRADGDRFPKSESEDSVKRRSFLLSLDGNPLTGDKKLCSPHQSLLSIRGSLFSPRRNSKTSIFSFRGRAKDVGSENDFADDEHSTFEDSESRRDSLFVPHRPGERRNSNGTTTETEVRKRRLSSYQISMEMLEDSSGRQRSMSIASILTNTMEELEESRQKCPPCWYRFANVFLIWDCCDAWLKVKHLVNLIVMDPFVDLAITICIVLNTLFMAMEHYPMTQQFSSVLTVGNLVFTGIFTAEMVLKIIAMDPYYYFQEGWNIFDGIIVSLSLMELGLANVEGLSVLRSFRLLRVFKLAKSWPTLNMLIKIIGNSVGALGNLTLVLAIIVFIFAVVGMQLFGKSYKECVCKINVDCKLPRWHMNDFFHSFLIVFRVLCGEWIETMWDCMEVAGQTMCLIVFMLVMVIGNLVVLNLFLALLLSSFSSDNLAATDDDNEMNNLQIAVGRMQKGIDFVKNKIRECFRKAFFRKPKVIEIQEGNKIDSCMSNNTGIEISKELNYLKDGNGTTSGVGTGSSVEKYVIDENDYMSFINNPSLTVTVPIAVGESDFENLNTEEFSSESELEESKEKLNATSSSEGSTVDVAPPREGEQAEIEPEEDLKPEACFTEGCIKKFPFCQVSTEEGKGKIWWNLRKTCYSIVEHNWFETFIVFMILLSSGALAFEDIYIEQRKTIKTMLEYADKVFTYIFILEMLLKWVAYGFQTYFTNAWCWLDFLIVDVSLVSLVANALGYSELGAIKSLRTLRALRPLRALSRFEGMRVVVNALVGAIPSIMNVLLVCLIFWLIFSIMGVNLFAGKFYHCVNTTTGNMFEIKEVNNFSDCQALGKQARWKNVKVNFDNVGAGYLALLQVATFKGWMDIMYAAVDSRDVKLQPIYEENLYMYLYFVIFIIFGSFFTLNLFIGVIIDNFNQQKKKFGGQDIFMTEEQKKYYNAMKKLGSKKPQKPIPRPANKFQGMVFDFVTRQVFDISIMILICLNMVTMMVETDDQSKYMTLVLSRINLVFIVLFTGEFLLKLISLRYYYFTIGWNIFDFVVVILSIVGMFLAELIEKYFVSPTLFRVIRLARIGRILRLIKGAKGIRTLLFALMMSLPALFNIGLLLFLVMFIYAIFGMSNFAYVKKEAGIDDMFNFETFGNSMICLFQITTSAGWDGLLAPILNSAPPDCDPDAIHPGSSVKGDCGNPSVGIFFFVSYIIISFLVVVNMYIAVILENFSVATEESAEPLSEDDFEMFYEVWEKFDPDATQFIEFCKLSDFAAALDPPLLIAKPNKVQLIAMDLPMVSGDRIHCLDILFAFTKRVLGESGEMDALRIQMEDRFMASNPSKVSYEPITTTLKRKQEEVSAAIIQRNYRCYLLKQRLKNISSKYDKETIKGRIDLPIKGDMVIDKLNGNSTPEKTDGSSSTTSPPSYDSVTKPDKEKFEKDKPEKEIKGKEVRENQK
Sequence of Sodium channel protein type 9 subunit alpha (Homo sapiens) (Q15858 whole entry, looked up): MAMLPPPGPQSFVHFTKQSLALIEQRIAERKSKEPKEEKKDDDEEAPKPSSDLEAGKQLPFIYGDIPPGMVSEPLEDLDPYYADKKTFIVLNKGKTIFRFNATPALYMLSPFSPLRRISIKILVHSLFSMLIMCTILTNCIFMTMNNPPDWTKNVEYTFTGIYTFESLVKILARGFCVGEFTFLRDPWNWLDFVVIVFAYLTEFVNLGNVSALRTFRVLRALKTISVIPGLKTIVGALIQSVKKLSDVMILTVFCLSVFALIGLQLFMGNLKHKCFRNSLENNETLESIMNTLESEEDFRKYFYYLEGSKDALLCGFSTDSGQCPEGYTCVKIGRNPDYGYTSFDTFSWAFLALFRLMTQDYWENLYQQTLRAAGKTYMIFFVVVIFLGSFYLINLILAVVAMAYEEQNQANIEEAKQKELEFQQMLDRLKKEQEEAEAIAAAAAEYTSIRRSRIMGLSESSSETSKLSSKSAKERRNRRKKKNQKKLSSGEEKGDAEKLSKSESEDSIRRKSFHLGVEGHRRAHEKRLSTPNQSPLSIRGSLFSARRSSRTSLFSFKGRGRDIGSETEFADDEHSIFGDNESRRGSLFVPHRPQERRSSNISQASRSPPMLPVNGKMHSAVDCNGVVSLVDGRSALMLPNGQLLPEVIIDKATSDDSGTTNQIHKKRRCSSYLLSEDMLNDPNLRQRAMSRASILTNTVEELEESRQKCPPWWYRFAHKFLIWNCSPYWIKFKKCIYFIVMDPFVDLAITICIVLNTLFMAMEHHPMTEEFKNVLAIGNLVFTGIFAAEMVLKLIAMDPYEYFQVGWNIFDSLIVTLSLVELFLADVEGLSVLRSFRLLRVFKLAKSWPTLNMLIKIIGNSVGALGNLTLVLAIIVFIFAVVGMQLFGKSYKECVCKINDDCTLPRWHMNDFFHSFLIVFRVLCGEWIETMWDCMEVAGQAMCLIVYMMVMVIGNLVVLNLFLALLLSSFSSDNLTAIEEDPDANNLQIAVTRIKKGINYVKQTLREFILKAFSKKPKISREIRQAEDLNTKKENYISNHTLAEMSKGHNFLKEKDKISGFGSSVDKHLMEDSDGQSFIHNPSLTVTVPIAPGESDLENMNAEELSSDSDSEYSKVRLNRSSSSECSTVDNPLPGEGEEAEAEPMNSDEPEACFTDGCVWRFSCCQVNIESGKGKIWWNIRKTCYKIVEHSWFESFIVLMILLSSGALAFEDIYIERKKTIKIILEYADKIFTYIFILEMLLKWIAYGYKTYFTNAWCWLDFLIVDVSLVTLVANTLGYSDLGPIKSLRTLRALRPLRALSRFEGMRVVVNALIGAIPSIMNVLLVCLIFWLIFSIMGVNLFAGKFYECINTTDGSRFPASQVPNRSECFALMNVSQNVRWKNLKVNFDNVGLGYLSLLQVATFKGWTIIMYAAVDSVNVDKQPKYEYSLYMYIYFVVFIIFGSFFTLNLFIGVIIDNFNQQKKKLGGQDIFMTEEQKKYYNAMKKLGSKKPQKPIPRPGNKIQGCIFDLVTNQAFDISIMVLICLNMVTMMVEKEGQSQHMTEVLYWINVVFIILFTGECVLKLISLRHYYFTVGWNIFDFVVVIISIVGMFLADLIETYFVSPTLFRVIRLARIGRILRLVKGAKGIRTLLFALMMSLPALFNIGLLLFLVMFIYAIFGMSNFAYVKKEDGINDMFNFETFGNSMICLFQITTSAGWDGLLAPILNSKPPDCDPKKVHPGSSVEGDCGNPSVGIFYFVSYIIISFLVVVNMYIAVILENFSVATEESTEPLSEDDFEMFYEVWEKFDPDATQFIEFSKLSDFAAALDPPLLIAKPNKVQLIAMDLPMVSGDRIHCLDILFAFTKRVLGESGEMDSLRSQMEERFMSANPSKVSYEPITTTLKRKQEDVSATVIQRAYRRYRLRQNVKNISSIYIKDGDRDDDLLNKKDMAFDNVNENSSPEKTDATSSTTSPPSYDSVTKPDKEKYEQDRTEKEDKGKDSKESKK

`COC[C@@H](NC(C)=O)C(=O)NCc1ccc(Oc2cccc(OC(F)(F)F)c2)cc1`: the ED50 (in general, the midpoint of the dose-response relation) with Mus musculus was 15 mg/kg. Also, the selectivity ratio in [1] amounted to 29; in data set [3], 9.5. Besides, the TD50 (usually the dose at which the toxic effect under study appears in half of the subjects) at 2 h in data set [2] stood at 54 mg/kg. The outcome in the data set listed under Rattus norvegicus [4] was inactive. Moreover, the inhibition (as a rule, how much of the control response was suppressed) in the data set with CAD [5] is “Dose-dependent effect”; with CAD [7] it was 39%. Moreover, in data set [6], the IC50 (usually the point on the concentration scale where inhibition reaches its midpoint) turned out to be 700 nM. In addition, the inhibition result in [8] and in [9] was “Active” throughout. Moreover, the V1/2 in [10] was -32.5 mV; in [11] it was -95.36 mV. For the same molecule, the “inhibition (INH)” value against Cytochrome P450 2B6 was “Not Active”. The half-life – broadly, the time needed for the level to fall by half in the phase considered – in data set [12] was 4.63 h. For the same molecule, the Activity result in the data set on Rattus norvegicus [13], in the data set on Rattus norvegicus [14] and in the data set on Rattus norvegicus [15] was “Toxic” in each case.
